This is an account of results in article PMC11315199 (Heliyon, 2024).

One series deals with tyrosinase. The settings on record: treating hyperpigmentation disorders; cited from earlier work.
In a further series the test system is human melanocytes. To be noted: doses between 1.25 and 10 μM; cited from earlier work.
In series [1] the test system is cultured human melanoma cells. The settings on record: cited from earlier work.
The test system of the next series is melanocytes. To be noted: 1 mM for 48 h; cited from earlier work.
For another series, the system named is B16F10 cells. The series can be described thus: Anti-melanogenesis activity on B16F10 murine melanomas. The format is cell-based. The settings on record: 20 μg/ml, 72 h. The essentials: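 B16F10 murine melanoma cells (ATCC; DMEM with 10 % FBS) are seeded in 6-well plates and held 24 h in a CO₂ incubator, then exposed to test compound for 72 h. Cells are washed with 1xPBS, dissolved in 10 % NaOH at 60 °C for 1 h, and melanin is read at 450 nm. % anti-melanogenesis = 100 − (Mt/Mc × 100) versus untreated control. Triplicate, three independent experiments; mean ± SD.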

Take `OC[C@H]1O[C@@H](Oc2ccc(O)cc2)[C@H](O)[C@@H](O)[C@@H]1O` [arbutin]: the pigmentation reduction with tyrosinase is on record as 43.5%.
`COc1cc(/C=C/C(=O)CC(=O)/C=C/c2ccc(O)c(OC)c2)ccc1O` [CC, Curcumin]: the melanocyte viability result in the series with human melanocytes is recorded as “without affecting melanocyte viability”.
With `OC[C@H]1O[C@H](Oc2ccc(O)cc2)[C@H](O)[C@@H](O)[C@@H]1O` [AA, Alpha arbutin], the “melanin content and tyrosinase activity” value in series [1] (0.25–0.5 mM) was “decreased melanin content and tyrosinase activity in a dose-dependent manner”. The cell proliferation entry in series [1] (0.25–1 mM) was “no effect on cell proliferation”.
With `CC(=O)Cc1cc(=O)c2c(C)cc(O)c([C@@H]3O[C@H](CO)[C@@H](O)[C@H](O)[C@H]3O)c2o1` [aloesin], in the series on tyrosinase, the pigmentation reduction is recorded as 34%.
Regarding `O=C1O[C@H]([C@@H](O)CO)C([O-])=C1OP(=O)([O-])[O-].O=C1O[C@H]([C@@H](O)CO)C([O-])=C1OP(=O)([O-])[O-].[Mg+2].[Mg+2].[Mg+2]` [MAP, Magnesium ascorbyl phosphate], the “cytotoxic or cell growth inhibiting effects” value in the series with melanocytes is listed as “no noticeable cytotoxic or cell growth inhibiting effects”.
On to `O=c1cc(CO)occ1O` [kojic acid], for which, in the series on B16F10 cells, the “% Anti-melanogenesis” value was 44.54 ± 2.47%.
